Data reported in ChEMBL document CHEMBL1132336, “Synthesis, evaluation, and comparative molecular field analysis of 1-phenyl-3-amino-1,2,3,4-tetrahydronaphthalenes as ligands for histamine H(1) receptors” (J Med Chem, 1999).

Species on record: Cavia porcellus
Experiment: Compound was tested for the displacement of [3H]mepyramine from Histamine H1 receptor by competition binding assay.
How it was run: (§1)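 Membranes from guinea pig brain minus cerebellum (P2 fraction, pre-incubated 15 min at 25 °C, stored at –80 °C). Competition with 2 nM [3H]mepyramine in 50 mM Na+K+-phosphate pH 7.4, 1 h at 30 °C, triplicate tubes. Nonspecific binding defined with 20.0 μM triprolidine. Bound ligand collected on GF/B glass fibre filters, rinsed three times with cold buffer and counted by liquid scintillation.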

Row | Compound | K0.5 [nM]
1 | Cc1ccccc1C1CC(N(C)C)Cc2ccccc21 (configuration not stated) | 12.7
2 | C=CCN1CC[C@@]2(C)c3cc(O)ccc3C[C@H]1[C@H]2C | 2000
3 | Cc1ccc(C2CC(N(C)C)Cc3ccccc32)cc1 (configuration not stated) | 5
4 | CN(C)c1ccc2c3c(cccc13)-c1ccccc1-2 | 4000
5 | CCN(CC)C1Cc2ccccc2C(c2ccccc2)C1 (configuration not stated) | 13.3
6 | CN(C)C1CCc2ccccc2C1 (configuration not stated) | 75
7 | CN(C)C1Cc2ccccc2C(c2ccc(Cl)cc2)C1 (configuration not stated) | 4.4
8 | C[N+](C)(C)C1Cc2ccccc2C(c2ccccc2)C1 (stereo in doubt; 25) | 107
9 | CN1[C@@H]2CC[C@H]1C[C@@H](OC(=O)C(CO)c1ccccc1)C2 (some centres not stated) | 580
10 | C[N+](C)(C)C1Cc2ccccc2C(c2ccccc2)C1 (stereo in doubt; 3) | 120
11 | CN(C)C1Cc2ccccc2C(C)(c2ccccc2)C1 (stereo in doubt; 15) | 4.4
12 | CN(C)C1Cc2ccccc2C(c2ccc(F)cc2)C1 (configuration not stated) | 2.3
13 | CN(C)C1Cc2ccccc2C(c2ccccc2)C1 (stereo in doubt; 1c) | 2.45
14 | CN(C)C1CCc2ccccc2C1c1ccccc1 (stereo in doubt; 8) | > 2000
15 | CN(C)C1Cc2ccccc2C(c2ccccc2)C1 (stereo in doubt; 1b) | 19.1
16 | Nc1ccc2c3c(cccc13)-c1ccccc1-2 | 4000
17 | CC(C)(C)[C@]1(O)CCN2C[C@H]3c4ccccc4CCc4cccc(c43)[C@@H]2C1 | 405
18 | CN(C)C1Cc2ccccc2C(C)(c2ccccc2)C1 (stereo in doubt; 14) | 40
19 | CN(C)C1Cc2ccccc2C(c2ccccc2)C1 (stereo in doubt; 1d) | 111
20 | CN(C)C1Cc2cc(O)c(O)cc2C(c2ccccc2)C1 (stereo in doubt; 12) | 69
21 | CN(C)C1Cc2ccccc2C(c2ccccc2)C1 (stereo in doubt; 1a) | 1.07
22 | CN(C)C1CCc2ccccc2C(c2ccccc2)C1 (stereo in doubt; 10) | 217
23 | CNC1Cc2ccccc2C(c2ccccc2)C1 (configuration not stated) | 64
24 | CN(C)C1Cc2ccccc2C(c2ccccc2Cl)C1 (configuration not stated) | 42.7
25 | CN(C)C1Cc2cc(O)c(O)cc2C(c2ccccc2)C1 (stereo in doubt; 13) | 11.8

Target: Histamine H1 receptor (Cavia porcellus) (UniProt P31389)
Sequence (P31389 whole entry): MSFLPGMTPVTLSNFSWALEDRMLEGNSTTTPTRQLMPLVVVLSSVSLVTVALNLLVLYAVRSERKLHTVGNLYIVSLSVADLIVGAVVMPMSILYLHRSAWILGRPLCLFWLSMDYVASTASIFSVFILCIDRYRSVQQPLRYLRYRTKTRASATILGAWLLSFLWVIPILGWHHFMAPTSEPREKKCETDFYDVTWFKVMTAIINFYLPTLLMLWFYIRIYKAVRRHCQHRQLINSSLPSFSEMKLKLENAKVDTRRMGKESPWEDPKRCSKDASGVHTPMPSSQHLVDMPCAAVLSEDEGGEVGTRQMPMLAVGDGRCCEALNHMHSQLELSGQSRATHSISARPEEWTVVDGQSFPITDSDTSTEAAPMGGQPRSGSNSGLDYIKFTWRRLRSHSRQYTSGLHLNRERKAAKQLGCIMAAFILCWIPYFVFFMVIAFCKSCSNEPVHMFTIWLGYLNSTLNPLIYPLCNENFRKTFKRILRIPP
Experiment: Compound was tested for the displacement of [3H]mepyramine from Histamine H1 receptor by competition binding assay
How it was run: as §1

Row | Compound | K0.5 [nM]
26 | CN(C)CC/C=C1/c2ccccc2COc2ccccc21 | 0.16
27 | CN(C)C1Cc2cc(Cl)c(O)cc2C(c2ccccc2)C1 (stereo in doubt; 2) | 1.47
28 | CN(C)CC[C@@H](c1ccc(Cl)cc1)c1ccccn1 | 1.16
29 | CN(C)CCOC(c1ccccc1)c1ccccc1 | 6.1
30 | Cc1ccc(/C(=C\CN2CCCC2)c2ccccn2)cc1 | 0.46
31 | OC(CCCN1CCN(c2ncc(F)cn2)CC1)c1ccc(F)cc1 (configuration not stated) | 548
32 | CN(C)CC[C@H](c1ccc(Cl)cc1)c1ccccn1 | 61.6
